# Legend:
# Mus musculus [1] = assay: Toxicity in female CDF1 mouse allografted with mouse P388 cells assessed as animal survival at 50 mg/kg, ip administered daily for 9 days as saline with Tween-80 solution starting 24 hrs after tumor inoculation; format: organism-based; design: dose 50 mg/kg, route intraperitoneal; conditions: in vivo
# Outline: (§1)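 P-388 leukemia ascitic fluid implanted ip. Compound dosed ip in saline with Tween-80 vehicle, once daily for nine doses from 24 h after tumor inoculation. Acute toxicity scored as toxicity-day survivors per group. Survival was followed up to 30 days, with 30-day survival counted as "cure". Follows NCI screening protocols.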
# P388 [2] = assay: Antitumor activity against mouse P388 cells allografted in female CDF1 mouse assessed as disease cures by measuring 30-days host survival at 100 mg/kg, ip administered daily for 9 days as saline with Tween-80 solution starting 24 hrs after tumor inoculation relative to control; format: functional; conditions: route intraperitoneal
# Outline: (§2)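 P388 ascitic cell inoculum given ip to CDF1 mice of the sex in each line. Nine daily ip doses in saline with Tween-80 as vehicle, starting 24 h after inoculation. Median survival time expressed as %T/C (>125 significant); "cure" defined as 30-day survival.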
# P388 [3] = assay: Antitumor activity against mouse P388 cells allografted in female CDF1 mouse assessed as disease cures by measuring 30-days host survival at 400 mg/kg, ip administered daily for 9 days as saline with Tween-80 solution starting 24 hrs after tumor inoculation relative to control; format: functional; conditions: route intraperitoneal; outline: as §2
# P388 [4] = assay: Antitumor activity against mouse P388 cells allografted in male CDF1 mouse assessed as disease cures by measuring 30-days host survival at 50 mg/kg, ip administered daily for 9 days as saline with Tween-80 solution starting 24 hrs after tumor inoculation relative to control; format: functional; conditions: route intraperitoneal; outline: as §2
# P388 [5] = assay: Antitumor activity against mouse P388 cells allografted in female CDF1 mouse assessed as disease cures by measuring 30-days host survival at 25 mg/kg, ip administered daily for 9 days as saline with Tween-80 solution starting 24 hrs after tumor inoculation relative to control; format: functional; conditions: route intraperitoneal; outline: as §2
# P388 [6] = assay: Antitumor activity against mouse P388 cells allografted in male CDF1 mouse assessed as change in body weight at 100 mg/kg, ip administered daily for 9 days as saline with Tween-80 solution starting 24 hrs after tumor inoculation; format: functional; conditions: route intraperitoneal
# Outline: (§3)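 Ascitic fluid carrying P388 cells was inoculated ip. Compound was given ip in nine daily doses, starting 24 h after inoculation, in Klucel (hydroxypropylcellulose) suspension or in saline with Tween-80. Body-weight difference (treated minus control) was recorded on day 5. Survival was scored as %T/C of median survival time, and 30-day survival counted as cure.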
# P388 [7] = assay: Antitumor activity against mouse P388 cells allografted in female CDF1 mouse assessed as change in body weight at 100 mg/kg, ip administered daily for 9 days as saline with Tween-80 solution starting 24 hrs after tumor inoculation; format: functional; conditions: route intraperitoneal; outline: as §3
# P388 [8] = assay: Antitumor activity against mouse P388 cells allografted in female CDF1 mouse assessed as change in body weight at 400 mg/kg, ip administered daily for 9 days as saline with Tween-80 solution starting 24 hrs after tumor inoculation; format: functional; conditions: route intraperitoneal; outline: as §3
# Mus musculus [9] = assay: Toxicity in male CDF1 mouse allografted with mouse P388 cells assessed as animal survival at 50 mg/kg, ip administered daily for 9 days as saline with Tween-80 solution starting 24 hrs after tumor inoculation; format: organism-based; design: dose 50 mg/kg, route intraperitoneal; conditions: in vivo; outline: as §1
# P388 [10] = assay: Antitumor activity against mouse P388 cells allografted in male CDF1 mouse assessed as change in body weight at 25 mg/kg, ip administered daily for 9 days as saline with Tween-80 solution starting 24 hrs after tumor inoculation; format: functional; conditions: route intraperitoneal; outline: as §3
# P388 [11] = assay: Antitumor activity against mouse P388 cells allografted in female CDF1 mouse assessed as change in body weight at 200 mg/kg, ip administered daily for 9 days as saline with Tween-80 solution starting 24 hrs after tumor inoculation; format: functional; conditions: route intraperitoneal; outline: as §3
# P388 [12] = assay: Antitumor activity against mouse P388 cells allografted in female CDF1 mouse assessed as disease cures by measuring 30-days host survival at 50 mg/kg, ip administered daily for 9 days as saline with Tween-80 solution starting 24 hrs after tumor inoculation relative to control; format: functional; conditions: route intraperitoneal; outline: as §2
# P388 [13] = assay: Antitumor activity against mouse P388 cells allografted in female CDF1 mouse assessed as change in body weight at 25 mg/kg, ip administered daily for 9 days as saline with Tween-80 solution starting 24 hrs after tumor inoculation; format: functional; conditions: route intraperitoneal; outline: as §3
# P388 [14] = assay: Antitumor activity against mouse P388 cells allografted in female CDF1 mouse assessed as disease cures by measuring 30-days host survival at 200 mg/kg, ip administered daily for 9 days as saline with Tween-80 solution starting 24 hrs after tumor inoculation relative to control; format: functional; conditions: route intraperitoneal; outline: as §2
# P388 [15] = assay: Antitumor activity against mouse P388 cells allografted in female CDF1 mouse assessed as change in body weight at 50 mg/kg, ip administered daily for 9 days as saline with Tween-80 solution starting 24 hrs after tumor inoculation; format: functional; conditions: route intraperitoneal; outline: as §3
# Mus musculus [16] = assay: Toxicity in male CDF1 mouse allografted with mouse P388 cells assessed as animal survival at 100 mg/kg, ip administered daily for 9 days as saline with Tween-80 solution starting 24 hrs after tumor inoculation; format: organism-based; design: dose 100 mg/kg, route intraperitoneal; conditions: in vivo; outline: as §1
# Mus musculus [17] = assay: Toxicity in female CDF1 mouse allografted with mouse P388 cells assessed as animal survival at 200 mg/kg, ip administered daily for 9 days as saline with Tween-80 solution starting 24 hrs after tumor inoculation; format: organism-based; design: dose 200 mg/kg, route intraperitoneal; conditions: in vivo; outline: as §1
# P388 [18] = assay: Antitumor activity against mouse P388 cells allografted in male CDF1 mouse assessed as change in body weight at 50 mg/kg, ip administered daily for 9 days as saline with Tween-80 solution starting 24 hrs after tumor inoculation; format: functional; conditions: route intraperitoneal; outline: as §3
# Mus musculus [19] = assay: Toxicity in female CDF1 mouse allografted with mouse P388 cells assessed as animal survival at 100 mg/kg, ip administered daily for 9 days as saline with Tween-80 solution starting 24 hrs after tumor inoculation; format: organism-based; design: dose 100 mg/kg, route intraperitoneal; conditions: in vivo; outline: as §1
# P388 [20] = assay: Antitumor activity against mouse P388 cells allografted in male CDF1 mouse assessed as disease cures by measuring 30-days host survival at 25 mg/kg, ip administered daily for 9 days as saline with Tween-80 solution starting 24 hrs after tumor inoculation relative to control; format: functional; conditions: route intraperitoneal; outline: as §2
# Mus musculus [21] = assay: Toxicity in female CDF1 mouse allografted with mouse P388 cells assessed as animal survival at 25 mg/kg, ip administered daily for 9 days as saline with Tween-80 solution starting 24 hrs after tumor inoculation; format: organism-based; design: dose 25 mg/kg, route intraperitoneal; conditions: in vivo; outline: as §1
# P388 [22] = assay: Antitumor activity against mouse P388 cells allografted in male CDF1 mouse assessed as disease cures by measuring 30-days host survival at 100 mg/kg, ip administered daily for 9 days as saline with Tween-80 solution starting 24 hrs after tumor inoculation relative to control; format: functional; conditions: route intraperitoneal; outline: as §2
smiles,measurement,setting,value
CCCCNC(=O)OCc1c(COC(=O)NCCCC)c(-c2ccc(Cl)c(Cl)c2)n2c1CCC2,Activity,Mus musculus [1],Non-toxic
same,T/C,P388 [2],181%
same,T/C,P388 [3],84%
same,T/C,P388 [4],137%
same,T/C,P388 [5],159%
same,Activity,P388 [6],-0.4 g
same,Activity,P388 [7],-2 g
same,Activity,P388 [8],-3.6 g
same,Activity,Mus musculus [9],Non-toxic
same,Activity,P388 [10],-1.9 g
same,Activity,P388 [11],-3.2 g
same,T/C,P388 [12],171%
same,Activity,P388 [13],-1.2 g
same,T/C,P388 [14],163%
same,Activity,P388 [15],-1.9 g
same,Activity,Mus musculus [16],Non-toxic
same,Activity,Mus musculus [17],Non-toxic
same,Activity,P388 [18],-1.1 g
same,Activity,Mus musculus [19],Non-toxic
same,T/C,P388 [20],138%
same,Activity,Mus musculus [21],Non-toxic
same,T/C,P388 [22],160%

# Source: ChEMBL document CHEMBL3244396, “Synthesis and antileukemic activity of 5-substituted 2,3-dihydro-6,7-bis(hydroxymethyl)-1H-pyrrolizine diesters” (J Med Chem, 1977)
